Assay results from ChEMBL document CHEMBL4020830, “Design, Synthesis, and Evaluation of a Novel Series of Indole Sulfonamide Peroxisome Proliferator Activated Receptor (PPAR) α/γ/δ Triple Activators: Discovery of Lanifibranor, a New Antifibrotic Clinical Candidate” (J Med Chem, 2018).
Calls of active or inactive are those of the source. No cut-off for these calls is given here.

Assays:
[1] = molecular target: T1, Peroxisome proliferator-activated receptor alpha (Mus musculus, UniProt P23204); experiment: Transactivation of mouse GAL4-fused PPARalpha LBD expressed in African green monkey COS7 cells co-expressing 5Gal4 pGL3 TK Luc after overnight incubation by luciferase reporter gene assay; assay type: cell-based
T1 sequence (P23204 whole entry): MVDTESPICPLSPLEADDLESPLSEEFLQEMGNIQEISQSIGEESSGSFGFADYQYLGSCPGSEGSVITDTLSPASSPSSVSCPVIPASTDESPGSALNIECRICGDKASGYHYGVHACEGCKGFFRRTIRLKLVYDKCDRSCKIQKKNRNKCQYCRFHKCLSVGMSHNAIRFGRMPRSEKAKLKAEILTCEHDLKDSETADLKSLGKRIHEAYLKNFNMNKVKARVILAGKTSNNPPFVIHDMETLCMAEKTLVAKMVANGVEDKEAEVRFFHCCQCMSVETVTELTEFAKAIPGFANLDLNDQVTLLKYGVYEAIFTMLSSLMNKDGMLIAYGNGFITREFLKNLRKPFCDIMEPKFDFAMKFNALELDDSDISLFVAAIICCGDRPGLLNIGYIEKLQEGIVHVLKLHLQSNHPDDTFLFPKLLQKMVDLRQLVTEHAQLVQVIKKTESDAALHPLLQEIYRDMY
Method in brief: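 Cell-based Gal-4 transactivation assay in COS-7 cells transfected with PPARα, PPARδ or PPARγ ligand-binding domain. EC50 and Emax were derived, with Emax as maximum activation in percent of control. EC50s are means of at least two independent experiments performed in triplicate.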

[2] = system: Mus musculus; experiment: Antifibrotic activity in C57Bl6/J mouse model of CCl4-induced liver fibrosis assessed as decrease in collagen deposition in liver administered po qd for 3 weeks by picrosirius red staining based assay; assay type: functional, organism-based
Method in brief: (§1)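 CCl4-induced liver fibrosis mice were dosed orally once daily at 3, 10 or 30 mg/kg for 3 weeks. Controls were CCl4-vehicle, vehicle oil and saline-injected groups. Liver collagen was scored by picrosirius red staining of histological sections. Plasma triglycerides and adiponectin were also measured. Analysis was one-way ANOVA with Dunnett's test.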

[3] = molecular target: T2, Peroxisome proliferator-activated receptor gamma (Homo sapiens, UniProt P37231)
T2 sequence (P37231 whole entry): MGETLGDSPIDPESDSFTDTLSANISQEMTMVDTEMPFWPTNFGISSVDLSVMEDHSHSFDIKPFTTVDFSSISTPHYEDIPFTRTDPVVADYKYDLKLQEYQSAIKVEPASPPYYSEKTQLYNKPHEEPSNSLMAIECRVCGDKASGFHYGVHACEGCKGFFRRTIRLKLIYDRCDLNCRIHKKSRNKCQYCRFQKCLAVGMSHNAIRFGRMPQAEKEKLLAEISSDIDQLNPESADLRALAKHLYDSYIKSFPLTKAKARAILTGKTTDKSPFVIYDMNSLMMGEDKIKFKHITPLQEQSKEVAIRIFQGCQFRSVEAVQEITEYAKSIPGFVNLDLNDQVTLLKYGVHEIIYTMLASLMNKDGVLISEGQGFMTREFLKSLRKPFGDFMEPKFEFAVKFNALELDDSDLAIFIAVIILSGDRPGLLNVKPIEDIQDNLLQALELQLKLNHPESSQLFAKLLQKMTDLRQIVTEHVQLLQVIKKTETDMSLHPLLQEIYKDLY

[4] = molecular target: T2, Peroxisome proliferator-activated receptor gamma; remark: listed apart in the source
[5] = molecular target: T3, Peroxisome proliferator-activated receptor delta (Mus musculus) (UniProt P35396); experiment: Transactivation of PPARdelta in mouse C2C12 cells assessed increase in [14C]oleate beta-oxidation at 3 uM preincubated for 48 hrs followed by [14C]oleate addition during last 2 hrs of incubation period relative to control; assay type: cell-based
T3 sequence (whole entry): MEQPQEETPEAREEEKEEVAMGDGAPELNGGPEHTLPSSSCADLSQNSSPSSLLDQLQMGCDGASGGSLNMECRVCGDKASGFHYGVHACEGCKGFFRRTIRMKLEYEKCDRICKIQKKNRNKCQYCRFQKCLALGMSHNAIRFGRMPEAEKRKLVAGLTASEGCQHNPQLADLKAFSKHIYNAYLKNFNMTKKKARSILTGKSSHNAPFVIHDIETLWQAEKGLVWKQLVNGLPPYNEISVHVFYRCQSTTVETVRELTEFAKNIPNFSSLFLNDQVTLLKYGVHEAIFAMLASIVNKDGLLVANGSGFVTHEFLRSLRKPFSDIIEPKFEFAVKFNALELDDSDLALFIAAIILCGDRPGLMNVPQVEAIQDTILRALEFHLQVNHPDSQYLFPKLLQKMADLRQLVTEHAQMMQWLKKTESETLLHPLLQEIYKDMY
Method in brief: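 Fatty acid beta-oxidation was used as the functional read-out. PPARα activity was tested in human hepatoma HuH7 cells and PPARδ activity in mouse myoblast C2C12 cells, at 1, 3, 10 and 30 µM. Values are % beta-oxidation, mean of at least 2 independent experiments run in triplicate, with single-experiment values flagged.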

[6] = molecular target: T4, Peroxisome proliferator-activated receptor gamma (Mus musculus, UniProt P37238); experiment: Transactivation of mouse GAL4-fused PPARgamma LBD expressed in African green monkey COS7 cells co-expressing 5Gal4 pGL3 TK Luc after overnight incubation by luciferase reporter gene assay
T4 sequence (P37238 whole entry): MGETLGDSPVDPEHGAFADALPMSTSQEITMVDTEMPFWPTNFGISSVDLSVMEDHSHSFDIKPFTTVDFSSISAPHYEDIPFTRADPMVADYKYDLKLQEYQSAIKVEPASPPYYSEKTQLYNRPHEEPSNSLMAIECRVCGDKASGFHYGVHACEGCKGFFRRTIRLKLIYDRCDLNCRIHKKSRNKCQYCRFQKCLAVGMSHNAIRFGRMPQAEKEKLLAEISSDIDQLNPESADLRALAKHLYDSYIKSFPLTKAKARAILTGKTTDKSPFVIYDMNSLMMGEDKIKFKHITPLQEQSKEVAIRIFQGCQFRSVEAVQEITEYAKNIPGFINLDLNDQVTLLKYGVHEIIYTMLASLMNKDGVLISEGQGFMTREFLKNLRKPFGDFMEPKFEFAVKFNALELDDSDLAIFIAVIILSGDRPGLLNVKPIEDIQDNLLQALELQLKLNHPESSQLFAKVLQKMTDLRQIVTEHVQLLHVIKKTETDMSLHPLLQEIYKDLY

[7] = system: Mus musculus; experiment: Antidiabetic activity in C57BL/Ks mouse model of diabetic dyslipidemia assessed as decrease in plasma glucose level administered via oral gavage qd for 5 days measured 4 hrs post last dose; assay type: functional
Method in brief: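 Homozygous male C57BL/Ks-db (db/db) mice were gavaged once daily at 10 or 30 mg/kg, for 5 or 10 days. Retro-orbital blood was drawn before treatment and 4 h after the last gavage. Glucose and triglycerides were measured in serum. Results are expressed as % variation on the final day versus the control group. Analysis was one-way ANOVA with Dunnett's test.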

[8] = system: Mus musculus; experiment: Reduction in plasma triglyceride level in C57Bl6/J mouse model of CCl4-induced liver fibrosis at 3 to 30 mg/kg, po qd for 3 weeks; assay type: functional, organism-based; method in brief: as §1
[9] = molecular target: T2, Peroxisome proliferator-activated receptor gamma; remark: listed apart in the source

EC50 [1]: 366 nM | EC50 [3]: 4100 nM | EC50 [4]: 1140 nM | Activity [5]: 37% | EC50 [6]: 202 nM | EC50 [9]: 3410 nM
Structure (SMILES): O=C(O)CCCc1cc2cc(Cl)ccc2n1S(=O)(=O)c1ccc2ncsc2c1 [LANIFIBRANOR]
Activity [2]: Dose-dependent effect | Activity [7]: Dose-dependent effect | Activity [8]: Active
